Only some compounds are listed: those with a hit (about 4.1% of all), similar ones and a draw of the others.
TbMetRS inhib – blocks T. brucei methionyl-tRNA synthetase activity | 360,000 compounds, 0.4% hits | AID 624268 | purified T. brucei MetRS, ATP depletion, Kinase-Glo luminescence | inhibition, % at 11.9 µM;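 active = inhibition above a per-plate cutoff of the control wells' mean inhibition plus 3 SD, cut at about 5.5% in these data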;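 note: 0% = DMSO wells median and 100% = median of wells with control inhibitor compound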
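Material: T. brucei methionyl-tRNA synthetase, purified; reagent: substrates ATP, L-methionine and bulk Escherichia coli tRNA; dosing: 11.9 µM single point; timing: 15 min plus 2 h at 25 °C; detection: luminescence of leftover ATP; evaluation: % inhibition; control set: DMSO-only wells as low control; replicates: singlicate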
AHR act – activators of human aryl hydrocarbon receptor; activation, % at 5 µM; 320,000 compounds, 2.5% hits; AHR-responsive luciferase reporter cells, luminescence; P35869; in the data active = activation above about 47%;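 note: 0% = vehicle wells and 100% = reference agonist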
Target sequence (P35869 whole entry, looked up): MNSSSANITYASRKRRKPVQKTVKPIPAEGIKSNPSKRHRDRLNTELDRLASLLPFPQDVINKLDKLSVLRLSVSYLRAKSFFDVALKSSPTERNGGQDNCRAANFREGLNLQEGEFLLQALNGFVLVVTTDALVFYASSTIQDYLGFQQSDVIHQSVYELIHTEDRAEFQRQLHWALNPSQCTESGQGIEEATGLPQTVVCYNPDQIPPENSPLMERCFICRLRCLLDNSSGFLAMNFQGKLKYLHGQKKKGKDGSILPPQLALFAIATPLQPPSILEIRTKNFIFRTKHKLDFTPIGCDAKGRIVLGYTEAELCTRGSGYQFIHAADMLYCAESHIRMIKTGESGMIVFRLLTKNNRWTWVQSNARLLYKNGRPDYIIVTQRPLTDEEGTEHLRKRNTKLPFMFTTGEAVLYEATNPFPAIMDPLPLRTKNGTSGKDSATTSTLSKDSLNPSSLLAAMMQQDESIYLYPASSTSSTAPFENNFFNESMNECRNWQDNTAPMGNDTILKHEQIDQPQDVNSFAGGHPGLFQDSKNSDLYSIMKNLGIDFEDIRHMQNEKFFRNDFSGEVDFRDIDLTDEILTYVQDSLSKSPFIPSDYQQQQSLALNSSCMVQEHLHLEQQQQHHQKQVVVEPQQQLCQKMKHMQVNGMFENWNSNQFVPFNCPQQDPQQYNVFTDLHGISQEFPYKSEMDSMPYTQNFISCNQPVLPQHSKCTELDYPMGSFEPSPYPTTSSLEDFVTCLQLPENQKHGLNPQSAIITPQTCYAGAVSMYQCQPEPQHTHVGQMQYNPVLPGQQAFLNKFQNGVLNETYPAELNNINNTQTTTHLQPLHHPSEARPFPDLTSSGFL
TAG inh – reduces triacylglycerol accumulation in H9c2 cells. 230,000 compounds, 0.66% hits. inhibition, % at 12.5 µM. AID 651582. Nile Red lipid (TAG) fluorescence; cells loaded with 200 µM oleic acid;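 active = pattern-corrected inhibition of lipid staining of at least 50% with the nuclear-stain viability signal not falling by more than 50%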;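 note: 0% = DMSO wells and 100% = triacsin C control wells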
SMARCA2 act – increases SMARCA2 function in MMTV reporter cells; AID 652017; MG213 cells, MMTV-luciferase reporter, dexamethasone, overnight; 370,000 compounds, 1% hits; activation, % at 9.1 µM; in the data active = activation above about 7.8%;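 note: 0% = vehicle wells and 100% = reference activator wells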
Efflux pump inh – blocks antifungal efflux pumps in multiplex yeast assay | S. cerevisiae Candida pump triplex, Nile Red efflux | inhibition, % at 10 µM | 330,000 compounds, 0.44% hits | AID 485275;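 active = plate passing quality check with inhibition over a set limit, or well fluorescence over plate mean plus 4 SD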;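 note: Nile Red retained in pooled yeast measured as flow cytometry median fluorescence; 0% = buffer negative control and 100% = Enniatin B positive control; higher means more Nile Red kept so more efflux inhibition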
SMARCA2 act conf – SMARCA2 activation, confirmation screen; shares compounds with SMARCA2 act; MG213 cells, MMTV-luciferase with dexamethasone, luminescence, overnight; MG213 cells expressing E1A, Rb sequestered; DMSO wells 0%, reference activator 100%; activation, % at 9.1 µM; 3,500 compounds, 30% hits;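 active = activation above its plate's cutoff, the mean activation of tested wells plus 3 SD, cut at about 7.9% in these data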
GAL4-VP16 Luc – counter-screen for SMARCA2 activators: GAL4-VP16 luciferase reporter activation. shares compounds with SMARCA2 act. HEK293 GAL4-VP16 pG5luc reporter, luciferase luminescence; scaled: DMSO wells 0%, SAHA wells 100%. activation, % at 9.1 µM. 3,500 compounds, 41% hits. AID 686939;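 active = activation above the solvent-only control well mean plus 3 SD, averaged across control plates, cut at about 5.2% in these data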
* = called active by the depositor.

Results for CC(C)(C)c1ccc(S(=O)(=O)N2CCC(C(=O)NCc3cccs3)CC2)cc1 ?
SMARCA2 act: -4.8

Results for COc1ccc(S[C@]2(C(=O)N3CCN(c4ncccn4)CC3)CC(=O)N(C(=O)CCc3ccccc3)[C@@H]2c2ccc(OC)cc2)cc1 ?
SMARCA2 act: -3.4

How did S=c1[nH]nc(-c2ccc(Cl)cc2Cl)n1-c1ccccc1 do in these assays?
TbMetRS inhib: -0.1; AHR act: -0.3; TAG inh: -13.7; SMARCA2 act: 16.5*; Efflux pump inh: 0.0; SMARCA2 act conf: 5.6; GAL4-VP16 Luc: 6.4*

How did CN(CCc1ccccn1)C(=O)c1ccc2c(c1)ncn2C1CCCCC1 do in these assays?
SMARCA2 act: -1.8

Results for O=C(COC(=O)c1ccccn1)c1cccc(Br)c1 ?
TbMetRS inhib: -0.3; AHR act: 4.7; TAG inh: 4.1; SMARCA2 act: 0.9; Efflux pump inh: 1.0

How did CCOC(=O)[C@@]12CCC3=C1N(CCC3)C(=O)[C@H](CC(=O)NCCc1ccccc1OC)C2 do in these assays?
SMARCA2 act: -1.9

What do the screens show for `CC(C)NC(=O)Cn1c(-c2cncs2)nc2ccccc21`?
SMARCA2 act: -3.0

Results for CCC(=O)Nc1cc(Cl)ccc1C(=O)O ?
TbMetRS inhib: 0.0; AHR act: -0.1; SMARCA2 act: 9.4*; Efflux pump inh: 0.3; SMARCA2 act conf: -3.2; GAL4-VP16 Luc: 1.6

Results for CCc1cc2cc3c(cc2nc1SCC(=O)N1CCN(C(=O)c2ccco2)CC1)OCO3 ?
TbMetRS inhib: 0.7; AHR act: 18.4; TAG inh: -13.2; SMARCA2 act: 0.8; Efflux pump inh: 0.1

How did CC(C)(C)c1ccc(S(=O)(=O)N2CCCC2C(=O)N2CCc3ccccc3C2)cc1 (stereo not drawn) do in these assays?
SMARCA2 act: 1.2

What do the screens show for `CCCCNC(=O)C1CCCN1C(=O)NCc1ccccc1OC` (stereo not drawn)?
SMARCA2 act: -5.7

How did CC(=Nc1ccc(C)cc1C)c1sc2ccccc2c1O do in these assays?
TbMetRS inhib: -0.1; AHR act: 6.0; TAG inh: -36.1; SMARCA2 act: 15.2*; Efflux pump inh: -0.2; SMARCA2 act conf: 1.6; GAL4-VP16 Luc: 10.5*

Results for CCOC(=O)C1CCN(C(=O)Cn2cnc3sc(C)c(S(=O)(=O)N4CCC(C)CC4)c3c2=O)CC1 ?
TbMetRS inhib: -0.7; AHR act: -0.5; SMARCA2 act: 8.1*; Efflux pump inh: -0.2; SMARCA2 act conf: -2.5; GAL4-VP16 Luc: -0.9

How did CN(CCO)C(=O)c1nc[nH]c1C(=O)N1CCN(c2ccccc2)CC1 do in these assays?
SMARCA2 act: -2.3

What do the screens show for `Cn1c(N)c(C(=O)Nc2ccc3ccccc3c2)sc1=S`?
TbMetRS inhib: -0.5; AHR act: 93.2*; SMARCA2 act: 10.3*; Efflux pump inh: 0.0; SMARCA2 act conf: 4.2; GAL4-VP16 Luc: 12.0*

What do the screens show for `Cc1nnc2c(N(C)S(=O)(=O)c3ccccc3)nc3ccccc3n12`?
TbMetRS inhib: 0.7; AHR act: 3.2; SMARCA2 act: 8.2*; Efflux pump inh: 0.1; SMARCA2 act conf: 9.0*; GAL4-VP16 Luc: 2.9

Results for Nc1cc(C2CCCC2)nn1-c1ccccc1 ?
TbMetRS inhib: -0.9; AHR act: 7.5; SMARCA2 act: 9.0*; Efflux pump inh: -0.2; SMARCA2 act conf: 18.0*; GAL4-VP16 Luc: 5.0

Results for N#CCC[C@@H]1CC[C@]2(CCCN(C(=O)c3ccc4ccccc4n3)C2)O1 ?
SMARCA2 act: 0.4

Results for COC(=O)[C@]12C[C@H](CC(=O)NCCCCc3ccccc3)C(=O)N(Cc3ccco3)C1=C[C@H](C(C)C)O[C@@H]2C1CC1 ?
SMARCA2 act: -3.0

What do the screens show for `COc1ccccc1CN1CCSCC1`?
TbMetRS inhib: -0.7; AHR act: -2.1; SMARCA2 act: 9.8*; Efflux pump inh: -0.1; SMARCA2 act conf: -1.0; GAL4-VP16 Luc: -1.0

Results for C/C(N)=C(/C#N)C(=O)CSc1nnc(Nc2cccc(C)c2)s1 ?
TbMetRS inhib: 0.6; AHR act: 8.8; TAG inh: 21.1; SMARCA2 act: 8.3*; Efflux pump inh: 0.0; SMARCA2 act conf: 6.7; GAL4-VP16 Luc: 6.2*

How did O=C(O)c1cc(C2CC2)nn1-c1ccccc1 do in these assays?
TbMetRS inhib: 0.3; AHR act: 2.4; SMARCA2 act: 3.1; Efflux pump inh: 0.2

What do the screens show for `COc1cc(F)ccc1-c1csc(C(NC(C)=O)c2cccc(F)c2)n1` (stereo not drawn)?
TbMetRS inhib: -0.1; TAG inh: 20.5; SMARCA2 act: 10.1*; SMARCA2 act conf: 2.1; GAL4-VP16 Luc: 1.4

What do the screens show for `O=C(c1ccc(F)cc1)c1cc2ccccc2o1`?
TbMetRS inhib: -0.2; AHR act: -4.5; SMARCA2 act: 10.7*; Efflux pump inh: 0.0; SMARCA2 act conf: 7.7; GAL4-VP16 Luc: 7.4*

What do the screens show for `Cc1nc2cc(NC(=O)N3c4ccccc4CC3C)ccc2o1` (stereo not drawn)?
TbMetRS inhib: -0.4; AHR act: 39.1; SMARCA2 act: 9.6*; Efflux pump inh: 0.0; SMARCA2 act conf: 14.0*; GAL4-VP16 Luc: 12.5*

Results for CCCOc1ccc(/C(O)=C2\C(=O)C(=O)N(c3ccccn3)C2c2ccccc2F)cc1C (stereo not drawn) ?
TbMetRS inhib: -0.7; AHR act: 3.5; SMARCA2 act: 14.7*; Efflux pump inh: 0.5; SMARCA2 act conf: 4.9; GAL4-VP16 Luc: 3.7

Results for Cn1c(/C=C/c2ccccc2)nc2ccccc21 ?
TbMetRS inhib: -2.1; AHR act: 2.9; TAG inh: 16.6; SMARCA2 act: 8.9*; Efflux pump inh: -0.1; SMARCA2 act conf: 5.2; GAL4-VP16 Luc: 7.8*

How did COc1ccc(OCCN2CCC(C(=O)NC(c3ccc(F)cc3)c3ccc4ccccc4n3)CC2)cc1 (stereo not drawn) do in these assays?
TbMetRS inhib: -0.3; TAG inh: 2.9; SMARCA2 act: 9.6*; SMARCA2 act conf: -4.2; GAL4-VP16 Luc: -1.2

High-throughput results deposited in PubChem by several laboratories.
